Measurements published in ChEMBL document CHEMBL1137673, “Improved synthesis of seven aromatic Baylis-Hillman adducts (BHA): evaluation against Artemia salina Leach. and Leishmania chagasi” (Eur J Med Chem, 2009).

Experiments:
[1] = tested on: Artemia salina (organism); assay: Toxicity in Artemia salina after 24 hrs; type: organism-based; settings: in vivo
Procedure, shortened: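 Brine shrimp nauplii hatched in filtered sea water over 48 h (lamp drawing hatched shrimps through a partitioned tank), exposed to compound in DMSO/sea water in tubes for 24 h under light. Dead and surviving shrimps counted; LC50 from concentration versus lethality percentage on a probit scale. Sea water plus DMSO served as control.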

[2] = tested on: Leishmania chagasi; assay: Antileishmanial activity against promastigote form of Leishmania chagasi MCAN/BR/99/JP15 after 72 hrs; type: functional, organism-based, MCAN/BR/99/JP
Procedure, shortened: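 Log-phase promastigotes at 1 × 10^6 parasites/mL were grown at 26 °C in Schneider's Drosophila medium with 20% FBS, with or without a range of adduct concentrations, for 72 h. Glucantime served as the reference drug. Parasites were fixed in isotonic citric acid/NaCl/formalin solution, and growth was counted by light microscopy in a Neubauer chamber. Three independent experiments were run in triplicate.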

[3] = tested on: Leishmania amazonensis; assay: Antileishmanial activity against Leishmania amazonensis; type: functional, organism-based
[4] = Leishmania chagasi, MCAN/BR/99/JP, 72 h, read-out: IC50

| Molecule | LC50 at 24 h [1] [µM] | IC50 [2, 4] [µM] | IC50 [3] [µM] | IC50 [2] [µg/mL] |
| --- | --- | --- | --- | --- |
| C=C(C#N)C(O)c1ccc([N+](=O)[O-])cc1 (stereo unspecified) | 180 | 37.4 | 7.9 |  |
| C=C(C#N)C(O)c1cccnc1 (stereo unspecified) | 555 | 36.9 |  |  |
| C=C(C#N)C(O)c1ccc(Br)cc1 (stereo unspecified) | 130 | 25.2 |  |  |
| C=C(C#N)C(O)c1cccc([N+](=O)[O-])c1 (stereo unspecified) | 471 | 34.6 |  |  |
| C=C(C#N)C(O)c1ccccn1 (stereo unspecified) | 545 | 32 |  |  |
| C=C(C#N)C(O)c1ccccc1[N+](=O)[O-] (stereo unspecified) | 430 | 38.8 |  |  |
| C=C(C#N)C(O)c1ccncc1 (stereo unspecified) | 443 | 30.1 |  |  |
| MEGLUMINE ANTIMONATE |  |  |  | 1620.3 |
